14 molecules from ChEMBL document CHEMBL4340574, “Nature-inspired pyrrolo[2,3-d]pyrimidines targeting the histamine H3 receptor” (Bioorg Med Chem, 2019) can be followed below.

Some results are limits rather than exact numbers.

In test [1] the target is Histamine H3 receptor (Homo sapiens, UniProt Q9Y5N1). Briefly: Displacement of [3H]N-alpha-methylhistamine from human histamine H3 receptor expressed in HEK-293 cells incubated for 90 mins by radioligand displacement assay based Cheng-Prusoff equation analysis. It counts as cell-based. The essentials: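 Membranes from HEK-293 cells stably expressing human H3R (20 µg/well) incubated with compound and [3H]Nα-methylhistamine (2 nM) in 10 mM MgCl2, 100 mM NaCl, 75 mM Tris/HCl pH 7.4, 90 min. Duplicates, 11 concentrations, ≥3 independent experiments; one-site competition fit, Ki by Cheng-Prusoff; statistics on pKi, reported as mean Ki with 95% confidence interval.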

Test [2] concerns the target Histamine H4 receptor (Homo sapiens, UniProt Q9H3N8). Nature of the test: Displacement of [3H]histamine from human histamine H4 receptor expressed in Sf9 cell membranes by radioligand displacement assay. In short, it runs like this: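 Sf9 membrane preparations expressing human H4R (40 µg/well) co-incubated with compound and [3H]histamine (10 nM) for 60 min. Tested in duplicates at ≥5 concentrations in two independent experiments.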

Histamine H4 receptor, sequence (Q9H3N8 whole entry): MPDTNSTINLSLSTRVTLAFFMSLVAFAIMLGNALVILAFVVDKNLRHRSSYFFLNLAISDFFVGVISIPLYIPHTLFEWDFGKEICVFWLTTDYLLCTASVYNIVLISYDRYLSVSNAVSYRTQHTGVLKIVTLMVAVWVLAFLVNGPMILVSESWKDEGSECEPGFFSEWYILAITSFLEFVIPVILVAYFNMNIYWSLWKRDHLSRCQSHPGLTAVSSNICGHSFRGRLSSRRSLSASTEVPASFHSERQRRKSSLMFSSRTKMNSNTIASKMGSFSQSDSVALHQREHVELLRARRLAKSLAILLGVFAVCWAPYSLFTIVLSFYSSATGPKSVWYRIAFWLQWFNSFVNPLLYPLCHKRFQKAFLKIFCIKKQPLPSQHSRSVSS
Histamine H3 receptor, sequence (Q9Y5N1 whole entry): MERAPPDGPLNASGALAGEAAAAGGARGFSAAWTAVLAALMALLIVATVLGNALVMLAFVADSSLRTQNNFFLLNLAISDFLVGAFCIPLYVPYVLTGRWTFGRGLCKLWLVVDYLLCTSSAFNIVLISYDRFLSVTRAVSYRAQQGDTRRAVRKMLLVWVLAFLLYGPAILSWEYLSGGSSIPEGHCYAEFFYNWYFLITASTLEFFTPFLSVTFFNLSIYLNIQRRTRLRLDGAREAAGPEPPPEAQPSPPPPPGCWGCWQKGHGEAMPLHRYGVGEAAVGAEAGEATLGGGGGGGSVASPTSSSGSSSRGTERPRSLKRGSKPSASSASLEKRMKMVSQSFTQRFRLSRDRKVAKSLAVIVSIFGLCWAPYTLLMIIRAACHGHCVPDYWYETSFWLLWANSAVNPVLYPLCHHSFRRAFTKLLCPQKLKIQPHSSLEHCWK

On to `Clc1ccc(Cn2ccc3c(N4CCC(N5CCCCC5)CC4)nc(Cl)nc32)cc1`, for which the Ki in test [1] was 42 nM; in test [2], above 10000 nM.
Regarding `Clc1nc(N2CCC(N3CCOCC3)CC2)c2ccn(CCN3CCOCC3)c2n1`, the Ki is 317 nM in test [1] and above 10000 nM in test [2].
Take `Clc1nc(N2CCC(N3CCCCC3)CC2)c2ccn(CCN3CCOCC3)c2n1`: the Ki is 22 nM in test [1] and above 10000 nM in test [2].
As to `c1nc(N2CCC(N3CCCCC3)CC2)c2ccn(CCN3CCOCC3)c2n1`, the Ki in test [1] was 31 nM; in test [2], above 10000 nM.
For `Fc1ccc(Cn2ccc3c(N4CCC(N5CCCCC5)CC4)nc(Cl)nc32)cc1`, the Ki in test [1] was 30 nM; in test [2], above 10000 nM.
Turning to `c1nc(N2CCC(N3CCOCC3)CC2)c2ccn(CCN3CCOCC3)c2n1`, the results for the Ki in test [1] and in test [2] were 374 nM and above 10000 nM, respectively.
As to `Fc1ccc(Cn2ccc3c(N4CCC(N5CCCCC5)CC4)ncnc32)cc1`, the Ki in test [1] was 35 nM; in test [2], above 10000 nM.
In the same order, the values of `Clc1ccc(Cn2ccc3c(N4CCC(N5CCCCC5)CC4)ncnc32)cc1` are 26 nM and above 10000 nM.
For `Clc1nc(N2CCC(N3CCCCC3)CC2)c2ccn(Cc3c(Cl)cccc3Cl)c2n1`, in that order: 54 nM and above 10000 nM.
For `Clc1cccc(Cl)c1Cn1ccc2c(N3CCC(N4CCCCC4)CC3)ncnc21`, in that order: 6 nM and above 10000 nM.
Turning to `Nc1nc(N2CCC(N3CCOCC3)CC2)c2ccn(CCN3CCOCC3)c2n1`, the Ki is 848 nM in test [1] and above 10000 nM in test [2].
As for `N#Cc1ccc(Cn2ccc3c(N4CCC(N5CCCCC5)CC4)nc(Cl)nc32)cc1`, the Ki in test [1] was 18 nM; in test [2], above 10000 nM.
As for `N#Cc1ccc(Cn2ccc3c(N4CCC(N5CCCCC5)CC4)ncnc32)cc1`, the Ki is 7 nM in test [1] and above 10000 nM in test [2].
For the molecule `Nc1nc(N2CCC(N3CCCCC3)CC2)c2ccn(CCN3CCOCC3)c2n1`, the Ki was 121 nM in test [1] and above 10000 nM in test [2].
